Assay results taken from ChEMBL document CHEMBL3632545, “1,3-Disubstituted and 1,3,3-trisubstituted adamantyl-ureas with isoxazole as soluble epoxide hydrolase inhibitors” (Bioorg Med Chem Lett, 2015).
pIC50: −log10 of the molar value. Converted amounts (≈) assume the structure as drawn.

What was measured:
[1] = target: T1, Bifunctional epoxide hydrolase 2 (Homo sapiens, UniProt P34913); assay: Inhibition of recombinant human soluble epoxide hydrolase using CMNPC as substrate by kinetic fluorescent assay
T1 sequence (P34913 whole entry): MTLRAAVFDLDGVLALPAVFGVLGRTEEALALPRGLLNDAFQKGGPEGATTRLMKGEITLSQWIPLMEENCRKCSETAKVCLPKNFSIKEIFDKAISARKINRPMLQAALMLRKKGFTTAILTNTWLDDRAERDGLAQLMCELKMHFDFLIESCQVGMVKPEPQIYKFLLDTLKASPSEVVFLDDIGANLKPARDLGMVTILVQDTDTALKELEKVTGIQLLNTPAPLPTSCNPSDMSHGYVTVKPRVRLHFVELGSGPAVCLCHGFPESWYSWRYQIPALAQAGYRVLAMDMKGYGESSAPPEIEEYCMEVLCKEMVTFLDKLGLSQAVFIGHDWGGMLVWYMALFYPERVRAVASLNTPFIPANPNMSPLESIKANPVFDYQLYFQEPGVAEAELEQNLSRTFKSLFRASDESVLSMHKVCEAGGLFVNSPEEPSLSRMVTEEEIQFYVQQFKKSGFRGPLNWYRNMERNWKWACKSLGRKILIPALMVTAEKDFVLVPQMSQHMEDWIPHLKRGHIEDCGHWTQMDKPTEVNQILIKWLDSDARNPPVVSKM
In short: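 Recombinant purified human sEH, CMNPC substrate, kinetic fluorescence read-out; IC50 derived. Where reported, values are the mean ± standard deviation of three separate measurements.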

[2] = Solubility of compound in sodium phosphate buffer at pH 7.4; assay type: physicochemical
In short: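 Measured in 0.1 M sodium phosphate buffer, pH 7.4, containing 1% DMSO; reported as a concentration range bracketing the solubility limit (μM).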

[3] = Metabolic stability in human liver microsomes assessed as compound remaining at 1 uM after 30 mins by LC/MS/MS analysis in absence of NADPH generating system; assay type: ADME; conditions: read-out: Stability
In short: (§1)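 Compound at 1 μM incubated with human liver microsomes (1 mg/mL) at 37°C for 30 minutes, with or without an NADPH generating system. Read-out is percent of compound remaining. Values are the average of triplicates ± standard deviation.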

[4] = Metabolic stability in human liver microsomes assessed as compound remaining at 1 uM after 30 mins by LC/MS/MS analysis in presence of NADPH generating system; assay type: ADME; conditions: read-out: Stability; in short: as §1

| SMILES | pIC50 [1] | solubility [2] [µM] | remaining at 0.5 h, 1 µM [3] [%] | remaining at 0.5 h, 1 µM [4] [%] |
| --- | --- | --- | --- | --- |
| CC12CC3CC(C)(C1)CC(NC(=O)NCc1cc(-c4ccco4)on1)(C3)C2 | 8.39 | 75 (≈ 27.7 µg/mL) | 95 | 0.3 |
| Cc1ccc(-c2cc(CNC(=O)NC34CC5CC(C)(CC(C)(C5)C3)C4)no2)cc1 | 7.59 | 125 (≈ 49.2 µg/mL) | 115 | 0.4 |
| Cc1cc(CNC(=O)NC23CC4CC(C)(CC(C)(C4)C2)C3)on1 | 6.91 | 200 (≈ 63.5 µg/mL) | 83 | 0.1 |
| CC(C)c1cc(CNC(=O)NCC23CC4CC(CC(C4)C2)C3)on1 | 7.35 | 125 (≈ 41.4 µg/mL) |  |  |
| O=C(NCc1cc(-c2ccco2)on1)NCC12CC3CC(CC(C3)C1)C2 | 8.31 | 75 (≈ 26.7 µg/mL) | 91 | 0.4 |
| Cc1ccc(-c2cc(CNC(=O)NCC34CC5CC(CC(C5)C3)C4)no2)cc1 | 7.81 | 75 (≈ 28.5 µg/mL) | 97 | 0.4 |
| Cc1cc(C2CCCN2C(=O)NCC23CC4CC(CC(C4)C2)C3)no1 (stereo unspecified) | 6.28 | 525 (≈ 180 µg/mL) |  |  |
| O=C(NCc1cc(-c2ccc(F)cc2)no1)NCC12CC3CC(CC(C3)C1)C2 | 7.98 | 50 (≈ 19.2 µg/mL) |  |  |
| CC12CC3CC(C)(C1)CC(NC(=O)NCc1cc(-c4cccc(F)c4)no1)(C3)C2 | 7.77 | 75 (≈ 29.8 µg/mL) | 92 | 0.4 |
| CC(C)c1cc(CN(C)C(=O)NCC23CC4CC(CC(C4)C2)C3)on1 | 6.72 | 350 (≈ 121 µg/mL) |  |  |
| CC(C)c1cc(C2CCCN2C(=O)NCC23CC4CC(CC(C4)C2)C3)no1 (stereo unspecified) | 6.61 | 250 (≈ 92.9 µg/mL) |  |  |
| Cc1cc(C2CCCN2C(=O)NCC23CC4CC(CC(C4)C2)C3)on1 (stereo unspecified) | 7.04 | 575 (≈ 197 µg/mL) |  |  |
| O=C(NCc1cc(-c2cccc(F)c2)no1)NCC12CC3CC(CC(C3)C1)C2 | 7.78 | 75 (≈ 28.8 µg/mL) | 97 | 0.3 |
| CC(C)c1cc(CN(C)C(=O)NCC23CC4CC(CC(C4)C2)C3)no1 | 6.24 | 200 (≈ 69.1 µg/mL) |  |  |
| COc1ccc(-c2cc(CNC(=O)NC34CC5CC(C)(CC(C)(C5)C3)C4)no2)cc1 | 7.82 | 25 (≈ 10.2 µg/mL) | 102 | 0.4 |
| Cc1cc(CNC(=O)NCC23CC4CC(CC(C4)C2)C3)on1 | 8.17 | 450 (≈ 137 µg/mL) | 72 | 2.9 |
| COc1ccc(-c2cc(CNC(=O)NCC34CC5CC(CC(C5)C3)C4)no2)cc1 | 7.89 | 100 (≈ 39.6 µg/mL) | 87 | 0.8 |
| CCc1cc(CNC(=O)NCC23CC4CC(CC(C4)C2)C3)on1 | 7.53 | 300 (≈ 95.2 µg/mL) |  |  |
